What is called IC50 is the concentration that inhibits the measured activity by half. One may read the Emax as the maximal effect, on the per cent scale that the assay sets. A word on the CC50: it is the concentration giving 50% cytotoxicity.

The values that follow come from ChEMBL document CHEMBL1926624, “Secondary metabolites from the roots of Neolitsea daibuensis and their anti-inflammatory activity” (J Nat Prod, 2011).

Each structure is given as a SMILES string. Values after ≈ are worked out from the molar mass of the structure shown. Where only a bound is given, the exact number is not on record here.

In series [1] the target is T1, Nitric oxide synthase, inducible (Mus musculus, UniProt P29477).
T1 sequence (P29477 whole entry): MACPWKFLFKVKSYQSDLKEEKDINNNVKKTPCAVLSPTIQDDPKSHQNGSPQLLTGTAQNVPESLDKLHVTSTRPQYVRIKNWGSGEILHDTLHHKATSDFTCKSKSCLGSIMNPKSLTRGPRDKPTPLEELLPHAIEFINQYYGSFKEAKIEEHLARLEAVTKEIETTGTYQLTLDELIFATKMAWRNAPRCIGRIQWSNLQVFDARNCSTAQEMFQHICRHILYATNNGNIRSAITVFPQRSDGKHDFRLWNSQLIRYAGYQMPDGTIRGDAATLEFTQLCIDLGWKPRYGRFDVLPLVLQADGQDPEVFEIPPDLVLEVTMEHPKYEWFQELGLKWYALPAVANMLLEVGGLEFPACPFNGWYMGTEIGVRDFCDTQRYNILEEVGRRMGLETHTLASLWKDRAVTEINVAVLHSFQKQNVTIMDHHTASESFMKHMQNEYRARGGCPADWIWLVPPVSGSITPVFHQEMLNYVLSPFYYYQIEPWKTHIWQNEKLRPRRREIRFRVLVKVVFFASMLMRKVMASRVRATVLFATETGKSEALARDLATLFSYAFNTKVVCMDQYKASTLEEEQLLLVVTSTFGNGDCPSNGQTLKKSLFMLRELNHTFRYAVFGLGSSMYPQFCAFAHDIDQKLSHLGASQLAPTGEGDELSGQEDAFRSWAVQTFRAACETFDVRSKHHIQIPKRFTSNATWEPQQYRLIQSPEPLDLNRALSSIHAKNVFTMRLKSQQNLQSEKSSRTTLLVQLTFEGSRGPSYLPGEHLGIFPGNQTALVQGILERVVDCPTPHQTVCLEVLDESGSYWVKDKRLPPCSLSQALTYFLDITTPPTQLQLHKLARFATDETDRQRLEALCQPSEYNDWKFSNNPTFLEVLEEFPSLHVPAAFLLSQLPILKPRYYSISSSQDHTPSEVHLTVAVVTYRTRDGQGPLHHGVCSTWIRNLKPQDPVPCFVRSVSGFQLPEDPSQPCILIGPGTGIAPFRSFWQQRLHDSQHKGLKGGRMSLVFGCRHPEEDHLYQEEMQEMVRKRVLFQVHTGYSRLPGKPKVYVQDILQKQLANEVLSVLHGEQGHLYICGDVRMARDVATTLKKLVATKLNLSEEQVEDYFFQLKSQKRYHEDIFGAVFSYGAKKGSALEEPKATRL
Kind of series: Inhibition of iNOS-mediated NO production in LPS-stimulated mouse RAW264.7 cells after 24 hrs by Griess reagent method. The series is classed as cell-based. A digest of the protocol: (§1)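 RAW 264.7 murine macrophages in DMEM with 10% FCS were grown to confluence for 24 h, then held serum-free for 4 h. Test agent, or 0.1% DMSO vehicle, was given with LPS (200 ng/mL) for 24 h. Supernatant nitrite was measured with Griess reagent (10 min, room temperature) at A550 against a NaNO2 standard curve. % inhibition is relative to vehicle+LPS; Emax at 100 μM; IC50 = concentration giving 50% Emax; n = 4−6.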
(In general: The Griess reaction detects nitrite, a stable product of nitric oxide.)

Series [2] concerns the target T2, Nitric oxide synthase, inducible (Mus musculus) (UniProt P29477).
T2 sequence (whole entry): T1 sequence (P29477 whole entry)
Kind of series: Inhibition of iNOS-mediated NO production in LPS-stimulated mouse RAW264.7 cells after 24 hrs by Griess reagent method relative to control. The class given is cell-based. The essentials: as §1

The nature of series [3]: Cytotoxicity against mouse RAW264.7 cells assessed as reduction in cell viability after 3 hrs by alamar blue assay. The series is classed as cell-based. The essentials: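 Viability was tested in the same RAW 264.7 wells after the supernatant was removed for nitrite. 10% AlamarBlue in DMEM was added and the plates incubated at 37 °C. Absorbance was read at 570/600 nm against cell-free blanks, with LPS+vehicle wells set as 100% viability. CC50 = concentration lowering viability by 50%; mean ± SE.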
For orientation: The colour change of resazurin is a common sign of viable cells or microbes.

The target of series [4] is T2, Nitric oxide synthase, inducible (Mus musculus). The series is described as follows: Inhibition of iNOS-mediated NO production in LPS-stimulated mouse RAW264.7 cells at 25 uM after 24 hrs by Griess reagent method relative to control. The series is classed as cell-based. The essentials: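 Confluent RAW 264.7 cells, serum-starved 4 h, received test agent at 25 μM, or 0.1% DMSO vehicle, together with LPS (200 ng/mL) for 24 h. Supernatant nitrite was read by Griess reaction, A550, against a NaNO2 standard curve. Result is maximal inhibition expressed as % of vehicle+LPS nitrite; n = 4−6.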

The next series concerns RAW264.7. Kind of series: Cytotoxicity against mouse RAW264.7 cells assessed as reduction in cell viability at 50 uM after 3 hrs by alamar blue assay. The series is classed as cell-based. Particulars: raw264.7, 3 h.
Series [5] is described as follows: Antiinflammatory activity in human neutrophils assessed as inhibition of fMLP-induced superoxide anion production. As to conditions: Neutrophil. The class given is functional, cell-based.
A short description of series [6]: Antiinflammatory activity in human neutrophils assessed as inhibition of […] superoxide anion production. The class given is functional, cell-based. Particulars: Neutrophil.

As for `COc1cc2c([nH]c3ccc(O)cc32)c(Cc2ccc(O)cc2)n1` [DAIBUCARBOLINE A], the IC50 in series [1] was 18.4 µM. In addition, in series [2], the Emax came to 96.1% and the inhibition result was “Dose-dependent effect”. Moreover, the CC50 at 3 h in series [3] was 94.8 µM.

As to `C=C[C@@]1(C)Cc2occ(C)c2[C@@H]2OC(=O)C(=C)[C@@H]21` [ISOLINDERALACTONE], the IC50 in series [1] amounted to 0.3 µM. This compound came in with an Emax in series [4] of 100%. For the same compound, the Activity result in the series on RAW264.7 is “Toxic”. Further, the CC50 at 3 h in series [3] amounted to 66.4 µM.

Turning to `C/C1=C\CCC2=C[C@@H](OC2=O)c2c(C)coc2C1` [LINDERALACTONE], the half-maximal inhibitory concentration (IC50) in series [5] and in series [6] was 8.48 µg/mL (≈ 34.7 µM) each time.

As for `N=C(NCCC[C@H](N)C(=O)O)N[N+](=O)[O-]` [NITROARGININE], the midpoint of inhibition in series [1], the IC50, lay at 144 µM. For the same compound, in series [2], the Emax is 41.2%. Further, in series [3], the CC50 at 3 h is more than 100 µM.

On to `N=C(N)NN` [PIMAGEDINE], for which the IC50 in series [1] is 28.5 µM. The same compound yielded an Emax in series [2] of 83.5%. Moreover, the CC50 at 3 h in series [3] was more than 100 µM.

`COc1cc(O)c2c(=O)c(-c3ccc(O)cc3)coc2c1` [PRUNETIN] returned an IC50 in series [1] of 10.5 µM. The Emax in series [2] was 94.8%. Moreover, the CC50 at 3 h in series [3] is more than 100 µM.

As for `Cc1coc2c1[C@H]1C=C(CC[C@@H]3O[C@@]3(C)C2)C(=O)O1` [PSEUDONEOLINDERANE], the IC50 in series [5] and in series [6] was 3.21 µg/mL (≈ 12.3 µM) throughout.

In the case of `COc1cc(O)c2c(c1)O[C@H](c1ccc(O)cc1)CC2=O` [SAKURANETIN], inhibition in series [1] was half-maximal at 19.6 µM (IC50). The Emax in series [2] stood at 85.2%. In addition, the CC50 at 3 h in series [3] is more than 100 µM.
